Key:
[1] = system: Rattus norvegicus; test: Antiinflammatory efficacy is measured by the percent inhibition of paw volume during the 3 week adjuvant arthritis test at 0.005 mM/kg (2.20 mg); assay type: functional
Outline: (§1)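 Male Sprague-Dawley rats (200–230 g) were used in groups of eight. Each received 0.1 mL of 0.6% M. butyricum in heavy mineral oil into the plantar tissue of one hind paw. Daily oral gavage in 1% gum tragacanth or corn oil-water emulsion began on the injection day and ran 21 days. Total hind paw volume was measured by mercury displacement, and inhibition was taken versus vehicle-treated adjuvant controls.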

[2] = system: Rattus norvegicus; test: The mean increase in paw volume was compared between drug treated groups and placebo to calculate the percent inhibition in rats at 0.02 mmol/kg by carrageenan Edema Assay; 40-49; assay type: functional
[3] = system: Rattus norvegicus; test: Antiinflammatory efficacy is measured by the weight gain in rats during the 3 week adjuvant arthritis test at 0.005 mM/kg (2.20 mg); assay type: functional
Outline: (§2)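 Rats were adjuvant-injected (M. butyricum in mineral oil, one hind paw) or given a mineral-oil placebo. They were dosed by gavage daily for 21 days from the injection day, with vehicle only for both control groups, then weighed at the end. Weight gain % = (treated − adjuvant control)/(negative control − adjuvant control) × 100.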

[4] = system: Rattus norvegicus; test: Ulcerogenicity was measured in intestine during the 3 week adjuvant arthritis test, no of animals with ulcers out of animals tested at 0.32 mM/kg (141 mg) was reported; toxic; assay type: functional, organism-based
Outline: (§3)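 Male Sprague-Dawley rats (200–230 g) were injected in the plantar tissue of one hind paw with 0.1 mL of 0.6% M. butyricum suspension in heavy mineral oil. Daily oral gavage began on the day of adjuvant injection and ran for the 21 days, with drug suspended in 1% gum tragacanth or a corn oil-water emulsion. At the end the rats were sacrificed and the small intestine and stomach were examined for ulcers. Results are given as animals with ulcers/animals tested.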

[5] = system: Rattus norvegicus; test: The percent inhibition was calculated from the average differences in hind paw volume between the adjuvant injected controls and the adjuvant-injected medicated rats at 0.08 mmol/kg; 80-89; assay type: functional
[6] = system: Rattus norvegicus; test: Antiinflammatory efficacy is measured by the percent inhibition of paw volume during the 3 week adjuvant arthritis test at 0.02 mM/kg (8.80 mg); assay type: functional; outline: as §1
[7] = system: Rattus norvegicus; test: Antiinflammatory efficacy is measured by the weight gain in rats during the 3 week adjuvant arthritis test at 0.08 mM/kg (35.2 mg); assay type: functional; outline: as §2
[8] = system: Rattus norvegicus; test: Antiinflammatory efficacy is measured by the weight gain in rats during the 3 week adjuvant arthritis test at 0.02 mM/kg (8.80 mg); assay type: functional; outline: as §2
[9] = system: Rattus norvegicus; test: Ulcerogenicity was measured in stomach during the 3 week adjuvant arthritis test, no of animals with ulcers out of 4 animals tested at 0.08 mM/kg (35.2 mg) was reported; assay type: functional; outline: as §3
[10] = system: Rattus norvegicus; test: Ulcerogenicity was measured in stomach during the 3 week adjuvant arthritis test, no of animals with ulcers out of 4 animals tested at 0.16 mM/kg (70.4 mg) was reported; assay type: functional; outline: as §3
[11] = system: Rattus norvegicus; test: Antiinflammatory efficacy is measured by the weight gain in rats during the 3 week adjuvant arthritis test at 0.16 mM/kg (70.4 mg); assay type: functional
Outline: (§4)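 Male Sprague-Dawley rats (200–230 g), eight per group, received 0.1 mL of 0.6% M. butyricum in heavy mineral oil (negative controls: mineral oil) into one hind-paw plantar tissue. Daily gavage in 1% gum tragacanth or corn oil-water emulsion began on the injection day, for 21 days. Weight gain is expressed as (treated − adjuvant control)/(negative control − adjuvant control) × 100.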

[12] = system: Rattus norvegicus; test: Ulcerogenicity was measured in intestine during the 3 week adjuvant arthritis test, no of animals with ulcers out of 4 animals tested at 0.08 mM/kg (35.2 mg) was reported; assay type: functional
Outline: (§5)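 In the 21-day adjuvant arthritis model, male Sprague-Dawley rats (200–230 g) received an M. butyricum mineral-oil suspension into one hind paw. They were dosed daily by gavage from the day of injection. At the end of the study the rats were killed, and the small intestines were examined for ulcers. Results are given as the number of ulcerated animals over the number tested.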

[13] = system: Rattus norvegicus; test: Antiinflammatory efficacy is measured by the percent inhibition of paw volume during the 3 week adjuvant arthritis test at 0.08 mM/kg (35.2 mg); assay type: functional; outline: as §1
[14] = species on record: Rattus norvegicus; test: Compound was evaluated for highest non-ulcerogenic dose (less than 50% ulcer incidence); assay type: functional; settings: read-out: ED50
Outline: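 Taken from the 21-day adjuvant arthritis test in male Sprague-Dawley rats dosed orally each day from the day of adjuvant injection. Small intestines and stomachs were examined for ulceration at the end. The value is the highest dose giving less than 50% ulcer incidence.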

[15] = system: Rattus norvegicus; test: Ulcerogenicity was measured in intestine during the 3 week adjuvant arthritis test, no of animals with ulcers out of 4 animals tested at 0.16 mM/kg (70.4 mg) was reported; assay type: functional; outline: as §5
[16] = system: Rattus norvegicus; test: The percent inhibition was calculated from the average differences in hind paw volume between the adjuvant injected controls and the adjuvant-injected medicated rats at 0.08 mmol/kg; 70-79; assay type: functional
[17] = system: Rattus norvegicus; test: The mean increase in paw volume was compared between drug treated groups and placebo to calculate the percent inhibition in rats at 0.08 mmol/kg by carrageenan Edema Assay; 60-69; assay type: functional
[18] = system: Rattus norvegicus; test: Antiinflammatory efficacy is measured by the weight gain in rats during the 3 week adjuvant arthritis test at 0.08 mM/kg (32.24 mg); assay type: functional; outline: as §2
[19] = system: Rattus norvegicus; test: Antiinflammatory efficacy is measured by the weight gain in rats during the 3 week adjuvant arthritis test at 0.005 mM/kg (2.03 mg); assay type: functional; outline: as §2
[20] = system: Rattus norvegicus; test: The percent inhibition was calculated from the average differences in hind paw volume between the adjuvant injected controls and the adjuvant-injected medicated rats at 0.08 mmol/kg; 90-99; assay type: functional
[21] = system: Rattus norvegicus; test: Ulcerogenicity was measured in stomach during the 3 week adjuvant arthritis test, no of animals with ulcers out of 3 animals tested at 0.32 mM/kg (130 mg) was reported; assay type: functional; outline: as §3
[22] = system: Rattus norvegicus; test: Antiinflammatory efficacy is measured by the weight gain in rats during the 3 week adjuvant arthritis test at 0.02 mM/kg (8.11 mg); assay type: functional; outline: as §2
[23] = system: Rattus norvegicus; test: The mean increase in paw volume was compared between drug treated groups and placebo to calculate the percent inhibition in rats at 0.02 mmol/kg by carrageenan Edema Assay; 50-59; assay type: functional
[24] = system: Rattus norvegicus; test: Antiinflammatory efficacy is measured by the percent inhibition of paw volume during the 3 week adjuvant arthritis test at 0.005 mM/kg (2.03 mg); assay type: functional; outline: as §1
[25] = system: Rattus norvegicus; test: Ulcerogenicity was measured in intestine during the 3 week adjuvant arthritis test, no of animals with ulcers out of 8 animals tested at 0.08 mM/kg (32.4 mg) was reported; assay type: functional; outline: as §5
[26] = system: Rattus norvegicus; test: Potency relative to phenylbutazone at 0.02 […]; assay type: functional
[27] = system: Rattus norvegicus; test: Antiinflammatory efficacy is measured by the percent inhibition of paw volume during the 3 week adjuvant arthritis test at 0.08 mM/kg (32.24 mg); assay type: functional; outline: as §1
[28] = system: Rattus norvegicus; test: Ulcerogenicity was measured in intestine during the 3 week adjuvant arthritis test, no of animals with ulcers out of 3 animals tested at 0.32 mM/kg (130 mg) was reported; assay type: functional; outline: as §5
[29] = system: Rattus norvegicus; test: Antiinflammatory efficacy is measured by the percent inhibition of paw volume during the 3 week adjuvant arthritis test at 0.02 mM/kg (8.11 mg); assay type: functional; outline: as §1
[30] = system: Rattus norvegicus; test: Ulcerogenicity was measured in stomach during the 3 week adjuvant arthritis test, no of animals with ulcers out of 8 animals tested at 0.08 mM/kg (32.4 mg) was reported; assay type: functional; outline: as §3
[31] = system: Rattus norvegicus; test: The mean increase in paw volume was compared between drug treated groups and placebo to calculate the percent inhibition in rats at 0.08 mmol/kg by carrageenan Edema Assay; 40-49; assay type: functional
[32] = system: Rattus norvegicus; test: Ulcerogenicity was measured in intestine during the 3 week adjuvant arthritis test, no of animals with ulcers out of 55 animals tested at 0.50 mM/kg (154 mg) was reported; assay type: functional; outline: as §5
[33] = system: Rattus norvegicus; test: Antiinflammatory efficacy is measured by the percent inhibition of paw volume during the 3 week adjuvant arthritis test at 0.08 mM/kg (24.6 mg); assay type: functional; outline: as §1
[34] = system: Rattus norvegicus; test: The percent inhibition was calculated from the average differences in hind paw volume between the adjuvant injected controls and the adjuvant-injected medicated rats at 0.08 mmol/kg; 60-69; assay type: functional; settings: Rattus norvegicus
[35] = system: Rattus norvegicus; test: Ulcerogenicity was measured in intestine during the 3 week adjuvant arthritis test, no of animals with ulcers out of 8 animals tested at 0.41 mM/kg (126 mg) was reported; assay type: functional; outline: as §3
[36] = system: Rattus norvegicus; test: Ulcerogenicity was measured in intestine during the 3 week adjuvant arthritis test, no of animals with ulcers out of 72 animals tested at 0.08 mM/kg (24.6 mg) was reported; assay type: functional; outline: as §5
[37] = system: Rattus norvegicus; test: Antiinflammatory efficacy is measured by the weight gain in rats during the 3 week adjuvant arthritis test at 0.50 mM/kg (154 mg); assay type: functional; outline: as §4
[38] = system: Rattus norvegicus; test: Ulcerogenicity was measured in stomach during the 3 week adjuvant arthritis test, no of animals with ulcers out of 72 animals tested at 0.08 mM/kg (24.6 mg) was reported; assay type: functional; outline: as §3
[39] = system: Rattus norvegicus; test: Ulcerogenicity was measured in stomach during the 3 week adjuvant arthritis test, no of animals with ulcers out of 8 animals tested at 0.41 mM/kg (126 mg) was reported; assay type: functional; outline: as §3
[40] = system: Rattus norvegicus; test: Antiinflammatory efficacy is measured by the weight gain in rats during the 3 week adjuvant arthritis test at 0.08 mM/kg (24.6 mg); assay type: functional; outline: as §2
[41] = system: Rattus norvegicus; test: Ulcerogenicity was measured in stomach during the 3 week adjuvant arthritis test, no of animals with ulcers out of 55 animals tested at 0.50 mM/kg (154 mg) was reported; assay type: functional; outline: as §3

CC(CN1CCCCC1CC1CCCCC1)c1cccc(C(O)c2ccc(Cl)cc2)c1 (stereo not drawn)
Inhibition [1]: 64%
inhibition in vivo at 20 µmol/kg [2]: 40%
Weight gain [3]: 40%
Ulcerogenic index [4]: Toxic
inhibition in vivo at 80 µmol/kg [5]: 80%
Inhibition [6]: 70%
Weight gain [7]: 87%
Weight gain [8]: 69%
Ulcerogenic index [9]: 0
Ulcerogenic index [10]: 0
Weight gain [11]: 84%
Ulcerogenic index [12]: 1
Inhibition [13]: 88%
highest non-ulcerogenic dose [14]: 1 µmol/kg
Ulcerogenic index [15]: 3

CC1CN(CC(C)c2cccc(C(=O)c3ccccc3)c2)CC(C)O1 (stereo not drawn)
inhibition in vivo at 80 µmol/kg [16]: 70%
inhibition in vivo at 80 µmol/kg [17]: 60%

CC(CN1CCCCC1CC1CCCCC1)c1cccc(C(O)c2ccccc2)c1 (stereo not drawn)
Weight gain [18]: 67%
Weight gain [19]: 13%
inhibition in vivo at 80 µmol/kg [20]: 90%
Ulcerogenic index [21]: 1
Weight gain [22]: 36%
inhibition in vivo at 20 µmol/kg [23]: 30%
Inhibition [24]: 37%
highest non-ulcerogenic dose [14]: 8 µmol/kg
Ulcerogenic index [25]: 1
Relative potency [26]: 8.6%
Inhibition [27]: 110%
Ulcerogenic index [28]: 3
Inhibition [29]: 82%
Ulcerogenic index [30]: 1

CCCCC1C(=O)N(c2ccccc2)N(c2ccccc2)C1=O [PHENYLBUTAZONE]
inhibition in vivo at 80 µmol/kg [31]: 40%
Ulcerogenic index [32]: 36
Inhibition [33]: 66%
inhibition in vivo at 80 µmol/kg [34]: 60%
Ulcerogenic index [35]: 2
Ulcerogenic index [36]: 11
highest non-ulcerogenic dose [14]: 40 µmol/kg
Weight gain [37]: 41%
Ulcerogenic index [38]: 14
Ulcerogenic index [39]: 3
Weight gain [40]: 21%
Ulcerogenic index [41]: 17
